Screens: PubChem BioAssay, several laboratories
In the library only some 2.5% were active in any assay of this set; here they are far more common.
PHOSPHO1 inh = PubChem AID 1565 | Phosphoethanolamine/phosphocholine phosphatase (Homo sapiens), Q8TCT1 | recombinant PHOSPHO1, absorbance phosphatase assay | inhibition, % at 13.3 µM | 290,000 tested, 1.1% active; in the data active = inhibition above about 60%
Target sequence (Q8TCT1 whole entry, looked up): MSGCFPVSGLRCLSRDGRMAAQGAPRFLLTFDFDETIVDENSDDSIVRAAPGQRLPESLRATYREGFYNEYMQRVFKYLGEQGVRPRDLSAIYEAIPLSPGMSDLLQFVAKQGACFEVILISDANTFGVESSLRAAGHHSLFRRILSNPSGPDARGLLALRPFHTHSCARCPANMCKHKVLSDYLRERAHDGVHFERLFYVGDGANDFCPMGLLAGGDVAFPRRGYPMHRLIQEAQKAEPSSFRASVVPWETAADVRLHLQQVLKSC
PfGluPho inh = PfG6PD enzyme inhibitors, primary screen, biochemical, fluorescence intensity, uHTS; glucose-6-phosphate dehydrogenase-6-phosphogluconolactonase (Plasmodium falciparum 3D7); PfGluPho enzyme, NADPH resazurin-diaphorase fluorescence; inhibition, % at 20 µM; 350,000 tested, 0.78% active; AID 504690, 2011;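 active = inhibition reaching at least a set limit at 20 µM in the primary screen, cut at about 59% in these data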;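 also: 0% = DMSO wells with substrate and 100% = DMSO wells lacking glucose-6-phosphate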
EP2 modulator = EP2 receptor modulators, cAMP readout, primary screen, cell-based, HTRF cAMP, PGE2 stimulation | Prostaglandin E2 receptor EP2 subtype (Homo sapiens), P43116 | EP2-expressing cells, cAMP HTRF FRET, PGE2 co-stimulation | induction, % at 25 µM | 260,000 tested, 0.83% active;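 active = compounds whose cAMP rise, as percent of the full-agonist control response, exceeds 60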;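 also: rat C6 glioma line stably carrying human EP2 under a CMV promoter; the protocol text gives 20 µM as final concentration; 100% = response of wells given 1 µM PGE2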
Target sequence (P43116 whole entry, looked up): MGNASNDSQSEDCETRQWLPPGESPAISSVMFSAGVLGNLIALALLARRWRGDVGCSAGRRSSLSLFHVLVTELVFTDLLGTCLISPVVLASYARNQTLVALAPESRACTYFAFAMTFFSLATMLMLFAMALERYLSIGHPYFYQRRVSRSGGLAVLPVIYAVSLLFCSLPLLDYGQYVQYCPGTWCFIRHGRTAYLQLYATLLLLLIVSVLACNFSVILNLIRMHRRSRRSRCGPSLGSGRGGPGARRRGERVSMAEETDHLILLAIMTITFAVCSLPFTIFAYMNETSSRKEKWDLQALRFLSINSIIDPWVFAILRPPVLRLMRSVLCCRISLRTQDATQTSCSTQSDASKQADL
Tb hexokinase = Trypanosoma brucei hexokinase 1 inhibitors, primary screen, biochemical, G6PDH-coupled NADH absorbance, MLSCN library. 220,000 tested, 0.11% active. inhibition, % at 10 µM. recombinant TbHK1, G6PDH-coupled NADH A340. hexokinase 1 [Trypanosoma brucei];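 active = inhibition of 50% or more in the single-dose primary screen; inactive = inhibition below 50%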
PGE2 EP2 inh = human EP2 receptor antagonists, primary screen, TR-FRET cAMP, C6 glioma cells. Prostaglandin E2 receptor EP2 subtype (Homo sapiens), P43116. C6 glioma cells expressing human EP2; cells stimulated with saturating PGE2. inhibition, % at 25 µM. 260,000 tested, 0.52% active;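 active = percent inhibition above 40 after rounding to a whole number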;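 also: rat C6 glioma host cells with rolipram phosphodiesterase inhibitor present; the protocol text gives 20 µM as final concentration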
HKDC1 inh = HKDC1 hexokinase inhibitors, primary screen, biochemical, fluorescence, uHTS. Q2TB90. recombinant HKDC1, G6PDH/diaphorase resazurin coupled fluorescence. inhibition, % at 20 µM. 340,000 tested, 0.16% active. AID 493160, 2011;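 active = inhibition above about 35% when tested at 20 µM, limit read from the data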;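 also: plate controls were DMSO wells with enzyme for no effect and DMSO wells lacking enzyme for full effect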
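System: Recombinant HKDC1 hexokinase | Amount: HKDC1 at 5 µg/mL | Reagent: Glucose with 1 mM ATP | Doses: Single 20 µM dose | Incubation: Reaction time 90 min, room temperature, protected from light | Signal: Coupled resazurin fluorescence, excitation 525 nm, emission 613 nm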
PfGluPho conf = PfG6PD inhibitors, hit retest, confirmation, biochemical, fluorescence intensity, single concentration. shares compounds with PfGluPho inh. recombinant PfGluPho, NADPH-diaphorase-resazurin fluorescence. inhibition, % at 20 µM. 2,400 tested, 34% active. AID 504753, 2011;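 active = inhibition of at least 50% at 20 µM in any single replicate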;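 also: 0% = DMSO with substrate and 100% = DMSO lacking glucose-6-phosphate substrate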
Diaphorase 10uM = diaphorase inhibitors and chemical oxidizers, confirmation, counter-screen for P. falciparum G6PD inhibitor project, biochemical, fluorescence intensity, 10 µM NADPH; shares compounds with PfGluPho inh; diaphorase-coupled resazurin reduction, NADPH 10 uM; inhibition, % at 20 µM; 820 tested, 39% active; AID 504862, 2011;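 active = average inhibition reaching 50% or more with the compound at 20 µM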;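 also: resorufin red fluorescence formed as diaphorase reduces resazurin using NADPH; 0% = DMSO with enzyme and 100% = DMSO without enzyme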
Diaphorase 30uM = diaphorase inhibitors and chemical oxidizers, confirmation, counter-screen for P. falciparum G6PD inhibitor project, biochemical, fluorescence intensity, 30 µM NADPH; shares compounds with PfGluPho inh; Diaphorase/resazurin coupled assay, resorufin fluorescence; inhibition, % at 20 µM; 820 tested, 29% active; AID 504863, 2011;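 active = inhibition averaging 50% or more, tested at 20 µM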;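 also: 0% = DMSO with enzyme and 100% = DMSO wells lacking diaphorase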
* hit, by the source's call; x = not tested or not shown.

SMILES	PHOSPHO1 inh	PfGluPho inh	EP2 modulator	Tb hexokinase	PGE2 EP2 inh	HKDC1 inh	PfGluPho conf	others
O=C(N/N=C/c1cc2c(cc1[N+](=O)[O-])OCO2)c1ccccn1	x	72.3*	x	-7.1	3.0	-1.1	20.1
CCC(=O)NC1=C(Cl)C(=O)C(NC(=O)CC)=C(Cl)C1=O	7.2	114.3*	-49.2	-23.7	117.4*	23.0	114.4*	Diaphorase 10uM=98.2*;Diaphorase 30uM=96.7*
O=C(NCCCN1CCOCC1)c1sc2cc(Cl)ccc2c1Cl	28.0	-10.8	-68.7	-3.6	10.1	-1.7	x
COc1cc(NC(=O)CSc2ncnc3c2cnn3-c2ccc(C)cc2)cc(OC)c1	x	x	-38.7	x	9.8	x	x
CCn1c(SCC(=O)Nc2ccccc2Cl)nc2c1c(=O)n(C)c(=O)n2C	x	x	-65.9	x	7.1	x	x
C=CCOc1ccc(C=C2C(=O)NC(=O)NC2=O)cc1	x	x	-117.7	x	10.4	x	x
Cc1ccsc1/C=N/NC(=O)c1cccc(S(=O)(=O)Nc2ccccc2Cl)c1	9.1	64.3*	2.8	-4.7	7.2	-7.7	60.4*	Diaphorase 10uM=42.7;Diaphorase 30uM=47.0
CN1[C@@H](C(=O)NCCCn2ccnc2)C[C@@H](c2ccc(F)cc2)NS1(=O)=O	x	x	6.8	x	x	x	x
CC(C)(C)c1nnc(NC(=O)c2ccc(Cl)nc2)s1	54.1	102.7*	8.2	-13.9	4.4	-11.7	95.1*	Diaphorase 10uM=80.8*;Diaphorase 30uM=62.3*
O=C(NC1CCCc2ccccc21)c1cc(S(=O)(=O)N2CCOCC2)ccc1F (stereo not given)	1.8	-20.2	-7.5	4.0	4.1	2.5	x
CCC(c1nnnn1CC1CCCO1)N(Cc1ccco1)Cc1cc2cc(C)ccc2[nH]c1=O (stereo not given)	x	x	18.9	x	19.4	x	x
COc1ccc(C2NC(=O)C(C#N)=C(S)N2c2ccc(C)cc2)cc1OC (stereo not given)	57.8	-2.8	4.1	1.6	6.3	9.4	x
Oc1ccc(Cl)cc1/C=C/c1ccc2cccc(O)c2n1	30.5	74.4*	-55.7	8.6	5.9	-8.1	-4.7
COc1ccc(NC(=O)CSc2nnnn2-c2ccc(F)cc2)c(OC)c1	x	x	-37.4	x	27.4	x	x
Cc1ccc(Cc2c(-c3ccc(F)cc3)nc3cc(C)ccn23)cc1	x	71.3*	x	x	x	x	-10.6
O=C(CCl)N(c1ccccc1)c1c[nH]c2ccccc12	20.6	1.4	18.0	6.5	14.1	21.0	x
Cc1ccc(C)c(CN2C(=O)COc3ccc(C(=O)c4ccccc4C(=O)O)cc32)c1	3.5	61.3*	34.0	11.5	6.2	3.5	39.8
Cc1nn(-c2ccccc2)c(Cl)c1/C=N/Nc1nc2ccccc2n1C	-9.8	101.5*	8.8	-14.0	7.1	-8.0	46.9*	Diaphorase 10uM=36.9;Diaphorase 30uM=38.0
O=C(CSc1n[nH]c(-c2cccs2)n1)N1CCCc2ccccc21	0.1	-5.7	18.0	-0.2	3.1	-12.4	x
O=C1C=C(O)c2[nH]c(=O)ccc2C1=O	x	69.1*	x	x	x	22.5	29.9
Cc1[nH]c2c(C)cccc2c1CC(=O)NC1CCCN(C)C1 (stereo not given)	x	x	2.3	x	7.7	x	x
NC(=O)C1CCN(CC(=O)Nc2ccccc2Sc2ccc(Cl)cc2)CC1	-34.7	65.5*	-10.2	-5.0	8.0	-7.7	40.4
C=C(C)[C@@H](O)COc1c2ccoc2cc2oc(=O)ccc12	x	14.9	x	x	x	1.4	x
O=C(CC(=O)c1cc(Cl)ccc1O)c1ccccc1	0.2	-4.3	-12.4	-3.4	16.4	-3.9	x
O=c1sc2ccccc2n1CCCl	x	x	13.4	x	13.1	x	x
SMILES	PHOSPHO1 inh	PfGluPho inh	EP2 modulator	Tb hexokinase	PGE2 EP2 inh	HKDC1 inh	PfGluPho conf	others
CC1CCCC(C)N1C(=O)COC(=O)CSc1ccc([N+](=O)[O-])cc1 (stereo not given)	x	64.0*	x	x	x	7.5	1.4
Oc1cccc2c(NC(=S)Nc3ccc(OC(F)F)cc3)cccc12	-4.6	62.1*	-81.8	-1.2	15.4	3.7	-17.3
Cc1ccc(/C=C/C(=O)NCc2ccc3c(c2)OCO3)o1	-5.1	78.1*	-35.4	-22.4	7.1	-2.8	30.2
Cc1c(N)cc2c(c1N)C(C)(C)CC2(C)C	x	83.1*	x	x	x	24.4	45.7
CCOc1ccc(-n2nnnc2SCC(N)=O)cc1	x	x	-48.6	x	12.4	x	x
O=[N+]([O-])c1ccc(Sc2cccc3cccnc23)c2cccnc12	19.5	94.3*	-29.8	-4.6	6.9	7.4	52.6*	Diaphorase 10uM=66.4*;Diaphorase 30uM=46.4
CCOCCCNc1cc(CC)nc2c3c(C)cc(C)nc3nn12	x	x	-23.8	x	x	x	x
CSCc1c(C(=O)Nc2ccc3c(c2)OCO3)oc2ccccc12	27.9	67.9*	x	x	x	4.2	2.6
Cc1cccn2c(=O)c3cc(C(=O)NC4CCCC4)c(=N)n(Cc4ccc(F)cc4)c3nc12	23.9	63.5*	x	x	x	1.7	-9.7
Cc1nc(SCC(=O)N(C(C)C)C(C)C)c2c(C)c(C)sc2n1	x	x	-3.7	x	11.8	x	x
O=C(NCCCN1CCOCC1)c1sc2cc([N+](=O)[O-])ccc2c1Cl	20.0	87.5*	3.9	-5.9	5.7	14.8	94.6*	Diaphorase 10uM=-22.2;Diaphorase 30uM=-20.9
Cc1c(C(=O)Nc2cccc([N+](=O)[O-])c2)cnn1-c1ccccc1	8.5	74.0*	x	x	x	-1.4	27.0
O=C(Nc1cc(S(=O)(=O)N2CCOCC2)ccc1N1CCCCC1)c1ccc(Cl)cc1	x	80.1*	x	x	x	-5.3	39.8
O=S(=O)(c1ccccc1)N1CCN=C1SCc1c(F)cccc1Cl	26.3	105.9*	x	x	x	-0.7	31.9
Cc1nc2cc(Cc3ccccc3)ccc2o1	x	20.0	x	x	x	0.1	x
c1ccc(CCn2nnnc2CN2CCN3CCCC3C2)cc1 (stereo not given)	x	x	22.1	x	5.3	x	x
O=C(Nc1cc(S(=O)(=O)N2CCOCC2)ccc1N1CCCC1)c1ccc(Cl)cc1	x	60.2*	x	x	x	-5.8	45.1
COc1ccc(-c2cc(C(F)(F)F)nc(SCC(=O)NCc3ccccc3F)n2)cc1OC	x	x	-46.8	x	15.3	x	x
